Measurements as given in ChEMBL document CHEMBL1135796, “Inhibition of nNOS activity in rat brain by synthetic kynurenines: structure-activity dependence” (J Med Chem, 2002).
pIC50: −log10 of the molar value.

Tests used:
[1] = biological target: Nitric oxide synthase 1 (Rattus norvegicus) (UniProt P29476); test: Neuronal subtype of Neuronal nitric oxide synthase (nNOS) activity tested on Rat Striatal neurones at the concentration of 0(M)
Procedure, shortened: (§1)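 Rat striatal crude homogenate (supernatant after 1000g, 5 min) as nNOS source. L-[3H]-arginine to L-[3H]-citrulline conversion: 10 µM L-arginine plus 50 nM tracer, H4biopterin, FAD, 0.1 mM CaCl2, pH 7.6. Compounds added over 10 pM–1 mM. Started with NADPH (0.75 mM final), 30 min at 37 °C. Blank omits NADPH. Activity expressed as % of untreated samples. Three experiments in triplicate, four striata each.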

[2] = biological target: Nitric oxide synthase 1 (Rattus norvegicus) (UniProt P29476); test: Neuronal subtype of Neuronal nitric oxide synthase (nNOS) activity tested on Rat Striatal neurones at the concentration of 10e-5 (M); procedure, shortened: as §1
[3] = biological target: Nitric oxide synthase 1 (Rattus norvegicus) (UniProt P29476); test: Neuronal subtype of Neuronal nitric oxide synthase (nNOS) activity tested on Rat Striatal neurones at the concentration of 10e-7 (M); procedure, shortened: as §1
[4] = biological target: Nitric oxide synthase 1 (Rattus norvegicus) (UniProt P29476); test: Neuronal subtype of Neuronal nitric oxide synthase (nNOS) activity tested on Rat Striatal neurones at the concentration of 10e-11 (M); procedure, shortened: as §1
[5] = biological target: Nitric oxide synthase 1 (Rattus norvegicus) (UniProt P29476); test: Neuronal subtype of Neuronal nitric oxide synthase (nNOS) activity tested on Rat Striatal neurones at the concentration of 10e-3 (M); procedure, shortened: as §1
[6] = biological target: Nitric oxide synthase 1 (Rattus norvegicus) (UniProt P29476); test: Neuronal subtype of Neuronal nitric oxide synthase (nNOS) activity tested on Rat Striatal neurones at the concentration of 10e-9 (M); procedure, shortened: as §1
[7] = Compound tested for solubility measured in 3% ethanol:water or in 3% methanol:water; NS is not soluble; type: ADME; details: buffer
Nitric oxide synthase 1 = Nitric oxide synthase 1 (Rattus norvegicus, UniProt P29476); test: 50% inhibitory concentration against Neuronal nitric oxide synthase (nNOS) activity; procedure, shortened: as §1
Nitric oxide synthase 1, sequence (P29476 whole entry): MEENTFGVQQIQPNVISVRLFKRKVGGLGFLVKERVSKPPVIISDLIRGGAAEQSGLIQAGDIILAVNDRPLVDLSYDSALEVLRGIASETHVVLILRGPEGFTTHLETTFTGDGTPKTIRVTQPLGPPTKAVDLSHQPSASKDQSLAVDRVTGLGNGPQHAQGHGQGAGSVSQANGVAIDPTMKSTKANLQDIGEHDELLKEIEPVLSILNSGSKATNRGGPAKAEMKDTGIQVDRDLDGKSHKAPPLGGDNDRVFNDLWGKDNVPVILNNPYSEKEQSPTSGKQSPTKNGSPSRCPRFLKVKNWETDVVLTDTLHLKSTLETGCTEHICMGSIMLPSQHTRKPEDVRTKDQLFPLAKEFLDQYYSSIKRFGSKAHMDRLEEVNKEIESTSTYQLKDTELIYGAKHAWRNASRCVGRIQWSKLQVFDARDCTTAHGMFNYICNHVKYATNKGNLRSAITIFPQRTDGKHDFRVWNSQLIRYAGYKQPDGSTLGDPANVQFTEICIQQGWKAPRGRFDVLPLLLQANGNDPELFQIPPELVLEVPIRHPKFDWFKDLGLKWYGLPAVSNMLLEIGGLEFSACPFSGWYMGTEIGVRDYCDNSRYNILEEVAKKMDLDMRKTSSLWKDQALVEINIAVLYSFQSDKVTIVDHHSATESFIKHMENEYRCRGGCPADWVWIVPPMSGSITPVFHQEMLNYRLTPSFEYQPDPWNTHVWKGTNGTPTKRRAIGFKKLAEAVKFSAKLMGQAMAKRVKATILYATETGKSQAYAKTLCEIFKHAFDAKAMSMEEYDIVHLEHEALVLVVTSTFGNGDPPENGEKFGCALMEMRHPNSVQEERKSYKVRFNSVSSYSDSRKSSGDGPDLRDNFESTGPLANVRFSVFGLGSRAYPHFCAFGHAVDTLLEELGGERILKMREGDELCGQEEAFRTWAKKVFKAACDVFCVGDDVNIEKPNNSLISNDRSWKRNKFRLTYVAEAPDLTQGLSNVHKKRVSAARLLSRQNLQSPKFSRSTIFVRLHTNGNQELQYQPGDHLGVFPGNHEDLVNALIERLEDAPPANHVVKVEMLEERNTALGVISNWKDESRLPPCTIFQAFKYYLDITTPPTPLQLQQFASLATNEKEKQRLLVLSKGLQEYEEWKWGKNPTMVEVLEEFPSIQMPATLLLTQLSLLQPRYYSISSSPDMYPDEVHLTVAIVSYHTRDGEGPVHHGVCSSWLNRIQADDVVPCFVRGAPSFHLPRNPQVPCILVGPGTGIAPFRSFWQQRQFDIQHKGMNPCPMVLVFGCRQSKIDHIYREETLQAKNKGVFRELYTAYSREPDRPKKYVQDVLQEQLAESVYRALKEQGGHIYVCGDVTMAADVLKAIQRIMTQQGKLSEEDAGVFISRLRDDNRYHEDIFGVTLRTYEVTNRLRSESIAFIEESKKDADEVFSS

Nitric oxide synthase 1 (Rattus norvegicus), sequence (P29476 whole entry): as above

Structure (SMILES)	nNOS activity [1] [%]	nNOS activity [2] [%]	nNOS activity [3] [%]	nNOS activity [4] [%]	nNOS activity [5] [%]	nNOS activity [6] [%]	NS [7]	also measured
CCCC(=O)NC(C(=O)OCC)(C(=O)OCC)C(C)C(=O)c1ccccc1 (stereo not given)	–	–	–	–	–	–	Insoluble	–
CCCC(=O)NC(CC(=O)c1cc(OC)ccc1N)C(=O)O (stereo not given)	100	67.4	77.3	85.8	55	82.1	–	pIC50 (Nitric oxide synthase 1): < 3.00
CCOC(=O)C(CC(=O)c1cccc([N+](=O)[O-])c1)(NC(=O)CC)C(=O)OCC	–	–	–	–	–	–	Insoluble	–
CCOC(=O)C(CC(=O)c1cccc(OC)c1)(NC(=O)c1ccccc1)C(=O)OCC	–	–	–	–	–	–	Insoluble	–
CCCC(=O)NC(CC(=O)c1cccc(OC)c1)C(=O)O (stereo not given)	100	99.7	101	99.9	105	101	–	–
CCOC(=O)C(CC(=O)c1cccc(OC)c1)(NC(=O)C1CC1)C(=O)OCC	–	–	–	–	–	–	Insoluble	–
CCCC(=O)NC(CC(=O)c1cccc(OC)c1)(C(=O)OCC)C(=O)OCC	–	–	–	–	–	–	Insoluble	–
CCOC(=O)C(CC(=O)c1cccc(OC)c1)(NC(=O)C1CCCCC1)C(=O)OCC	–	–	–	–	–	–	Insoluble	–
COc1cccc(C(=O)CC(NC(C)=O)C(=O)O)c1 (stereo not given)	100	103	87.2	92.7	95.7	100	–	–
COc1ccc(N)c(C(=O)CC(NC(C)=O)C(=O)O)c1 (stereo not given) [KYNURENIN]	100	64	65.8	78.6	31.5	73.4	–	pIC50 (Nitric oxide synthase 1): 4.39
CCCC(=O)NC(CCC(=O)c1ccccc1)(C(=O)OCC)C(=O)OCC	–	–	–	–	–	–	Insoluble	–
CCOC(=O)C(CC(=O)c1cccc([N+](=O)[O-])c1)(NC(C)=O)C(=O)OCC	–	–	–	–	–	–	Insoluble	–

Continued, in another order:

nNOS activity [1] [%]	nNOS activity [2] [%]	nNOS activity [3] [%]	nNOS activity [4] [%]	nNOS activity [5] [%]	nNOS activity [6] [%]	NS [7]	Structure (SMILES)	also measured
100	101	99.6	100	99	99.9	–	COc1ccc(N(C)C)c(C(=O)CC(NC(C)=O)C(=O)O)c1 (stereo not given)	–
–	–	–	–	–	–	Insoluble	CCOC(=O)C(CC(=O)c1cc(OC)ccc1N(C)C)(NC(C)=O)C(=O)OCC	–
–	–	–	–	–	–	Insoluble	C/C=C/C(=O)NC(CC(=O)c1cccc(OC)c1)(C(=O)OCC)C(=O)OCC	–
–	–	–	–	–	–	Insoluble	CCCC(=O)NC(CC(=O)c1cc(OC)ccc1N)(C(=O)OCC)C(=O)OCC	–
–	–	–	–	–	–	Insoluble	CCOC(=O)C(CC(=O)c1cc(OC)ccc1NCc1ccccc1)(NC(C)=O)C(=O)OCC	–
100	98.2	100	101	100	101	–	COc1ccc(NCc2ccccc2)c(C(=O)CC(NC(C)=O)C(=O)O)c1 (stereo not given)	–
